NLRP3 yeast inh = NALP3 inflammasome inhibitors in reconstituted yeast, primary screen, luminescence, uHTS. inhibition, % at 10 µM. hit rate 0.39% among 330,000. Yeast reconstituted NLRP3/ASC/caspase-1, beta-gal luminescence, 24 h;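 active means inhibition of 50% or more; inactive means inhibition below 50%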;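 further: plate controls were induced DMSO wells for no effect and uninduced yeast grown without galactose for full effect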
NALP1 yeast inh = NALP1 inflammasome inhibitors in reconstituted yeast, colorimetric, S. cerevisiae, triplicate retest | S. cerevisiae NALP1/ASC/caspase-1 growth, X-gal OD620, 72 h | hit rate 0.61% among 280,000 | inhibition, % at 10 µM; in the data active means inhibition mostly above about 24%, no sharp cut-off; inactive means mostly below about 32%
PolyA inhibitor = polyadenylation inhibitors in yeast reporter cells, primary screen, luminescence, S. cerevisiae; S. cerevisiae SKY197-pL101 polyadenylation reporter, beta-gal luminescence; efflux-impaired pdr1/pdr3 knockout yeast; score 100 = 6 SD above DMSO; activity score, % at 12 µM; hit rate 0.02% among 300,000;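 active means lowest replicate activity score at least 50, where 100 means six control SD above control mean; inconclusive means lowest score under 50 but half or more replicates reach 50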;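 further: yeast exposed to compound for 9 h at 30 °C; higher score means more reporter readthrough which indicates perturbed polyadenylation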
L major viab = Leishmania major promastigote growth inhibition, primary screen; Leishmania major promastigotes, resazurin fluorescence viability; inhibition, % at 10 µM; hit rate 9% among 200,000; in the data active means inhibition above about 50%;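 further: promastigotes grown with compound for 44 hours at 28 °C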
T cruzi inh = inhibitors of intracellular T. cruzi growth, primary screen, luminescence, NIH3T3 host cells; T. cruzi beta-gal in NIH3T3, 90 h; inhibition, % (concentration not given with the values); hit rate 1.4% among 300,000; AID 1885, 2009;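 active means mean inhibition across valid replicates above about 55%, limit read from the data; inconclusive means mean below that limit but half or more replicates reach it; inactive means mean below it, under half of replicates reach it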;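 further: signal also drops with host cell toxicity which is not excluded here; 0% = plate median of DMSO wells and 100% = zero luminescence signal; higher percent means less beta-gal luminescence so fewer parasites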
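Test system: β-gal T. cruzi (Tulahuen C4) inside NIH/3T3 cells / Quantity: 5,000 cells/well / Measured by: luminescence from GalScreen with 0.05% NP40, read after 60 min / Medium: DMEM plus 2% FBS / Measure: parasite load inhibition, % / Reagent: Tulahuen C4 trypomastigotes, 5000/well / Schedule: co-culture of at least 90 h after 3 h attachment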
Calb FLC = C. albicans growth inhibition with fluconazole, primary screen, CaCi-2 strain, Alamar Blue fluorescence; hit rate 0.57% among 300,000; C. albicans CaCi-2 + fluconazole, 48 h; growth inhibition, % (concentration not given with the values);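 active means growth inhibition above about 58% in most replicates, limit read from the data, passing the limit was not always enough; inconclusive means exactly half the replicates above a set limit; inactive means most replicates below a set limit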;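 further: all wells also contain fluconazole at 8 µg/ml as a sub-toxic cotreatment; 0% = median of DMSO wells and 100% = median of geldanamycin control wells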
Active calls of the source: *. The entries come from a sample that favours hits as a whole.

CCC(C)(C)C(=O)Nc1ncc(S(=O)(=O)c2ccc([N+](=O)[O-])cc2)s1 was read as NLRP3 yeast inh 15.3, NALP1 yeast inh 7.9, PolyA inhibitor 17.2, L major viab 80.9*, T cruzi inh 39.5 and Calb FLC -4.6.
`Cc1ccc(C)c(SCC(=O)NC(=O)NC2CCCC2)c1` gave NLRP3 yeast inh 26.5.
CCc1nnc(NC(=O)C2Cc3ccccc3CN2S(=O)(=O)CC)s1 (stereo not given) was read as NLRP3 yeast inh 2.0, NALP1 yeast inh 8.3, PolyA inhibitor 6.8, L major viab -1.7, T cruzi inh -6.4 and Calb FLC -2.5.
Screening N#CC1=C(N)C2=CCCC[C@H]2[C@H](c2ccc(Br)cc2)C1(C#N)C#N returned NALP1 yeast inh 17.4 and L major viab 77.7*.
`CCOC(=O)c1cn2nc(-c3ccc(OC)cc3)cc2nc1C1CCN(C(=O)OC(C)(C)C)CC1` gave NLRP3 yeast inh 17.3, NALP1 yeast inh -2.3, PolyA inhibitor -15.0, L major viab 27.8, T cruzi inh 59.2* and Calb FLC 2.1.
For CCNC(=O)Nc1cc(S(=O)(=O)Nc2ccc(OC)cc2)ccc1N1CCOCC1 the results were NLRP3 yeast inh 14.5.
Screening C=CCNc1nc(Nc2ccc([N+](=O)[O-])cc2)nc(OCC)n1 returned NLRP3 yeast inh 16.5, NALP1 yeast inh 28.5, PolyA inhibitor 14.2, L major viab 7.3, T cruzi inh 9.0 and Calb FLC 17.1.
For [O-]/C(=C(\C(=S)Nc1ccc(SC(F)F)cc1)[n+]1ccccc1)c1ccc(Cl)cc1Cl the results were NLRP3 yeast inh 11.1, NALP1 yeast inh 3.9, PolyA inhibitor -6.9, L major viab 83.6*, T cruzi inh 22.7 and Calb FLC -6.7.
Screening Cc1ccc(NC(=S)N2CCN(C(=O)C3CCCO3)CC2)c(C)c1 (stereo not given) returned NLRP3 yeast inh -14.7, NALP1 yeast inh -21.9, PolyA inhibitor -6.6, L major viab -4.3, T cruzi inh 1.2 and Calb FLC -1.7.
`Cc1nc(C)c(C(=O)OC(C)C(=O)Nc2ccc(F)cc2)s1` (stereo not given) gave NLRP3 yeast inh 4.6.
`CC(C)Cc1nc2oc3c(N4CCN(CCO)CC4)ncnc3c2c2c1CCCC2` gave NLRP3 yeast inh 4.1, NALP1 yeast inh 11.4, PolyA inhibitor 6.6, L major viab 51.7*, T cruzi inh 24.6 and Calb FLC -2.2.
CCCCc1cc(=O)oc2cc(O)cc(O)c12 was read as NLRP3 yeast inh 20.6, NALP1 yeast inh 0.2, PolyA inhibitor -14.9, L major viab 29.0, T cruzi inh -1.4 and Calb FLC 18.4.
For Cc1[nH]n2c(=O)c3c(nc2c1-c1ccc(Cl)cc1)CCC3 the results were NLRP3 yeast inh 8.1, NALP1 yeast inh 0.9, PolyA inhibitor -1.2, L major viab 99.5*, T cruzi inh -6.9 and Calb FLC 23.8.
Screening CCCCn1nnc(NC(=S)NC(=O)c2ccc(-c3cccc(Cl)c3Cl)o2)n1 returned NLRP3 yeast inh 27.9, NALP1 yeast inh 21.4, PolyA inhibitor -17.9, L major viab -5.8, T cruzi inh 0.5 and Calb FLC 7.0.
For CCc1ccccc1NC(=O)C(CC)Sc1nc2cc3c(cc2c(=O)n1Cc1ccco1)OCO3 (stereo not given) the results were NLRP3 yeast inh -11.6, NALP1 yeast inh 35.3, PolyA inhibitor 8.7, L major viab 100.3*, T cruzi inh -1.8 and Calb FLC 21.9.
`OCC1(Cc2cccc(Cl)c2)CCCN(Cc2cn[nH]c2C2CCCCC2)C1` (stereo not given) gave NLRP3 yeast inh -1.3, NALP1 yeast inh 0.1, PolyA inhibitor 10.5, L major viab 36.3, T cruzi inh 44.9 and Calb FLC -4.0.
`O=C(COC(=O)C1C2CC3OC(=O)C1C3C2)Nc1ccc(F)cc1` (stereo not given) gave NLRP3 yeast inh 11.4, NALP1 yeast inh 15.9, PolyA inhibitor 20.2, T cruzi inh -5.3 and Calb FLC 6.3.
Screening N=c1n(CCN2CCOCC2)c2ccccc2n1CC(=O)c1ccc(Cl)c(Cl)c1 returned NLRP3 yeast inh 34.6, NALP1 yeast inh 22.3, PolyA inhibitor 12.3, L major viab 65.6*, T cruzi inh 1.6 and Calb FLC -6.2.
Screening O=C(Cn1c(=O)oc2cc(S(=O)(=O)N3CCCC3)ccc21)N1CCN(C2CCCCC2)CC1 returned NLRP3 yeast inh 2.6, NALP1 yeast inh 21.8, PolyA inhibitor -12.3, L major viab 84.8*, T cruzi inh -2.6 and Calb FLC -6.2.
Screening O=C(NNc1c(Cl)cc(Cl)cc1Cl)c1cccc([N+](=O)[O-])c1 returned NLRP3 yeast inh 10.3, NALP1 yeast inh 27.5, PolyA inhibitor -28.7, L major viab 79.2*, T cruzi inh 13.1 and Calb FLC -5.0.
For COc1ccc(CN2CCNC(=O)C2CC(=O)N2CCCO2)c(OC)c1 (stereo not given) the results were NLRP3 yeast inh 4.4, NALP1 yeast inh 3.4, PolyA inhibitor 0.3, L major viab -3.6, T cruzi inh 0.9 and Calb FLC -3.0.
`Nc1[nH]n2c(=O)c3c(nc2c1N=Nc1ccccc1)CCCC3` gave NLRP3 yeast inh 17.0, NALP1 yeast inh -4.0, PolyA inhibitor -12.9, L major viab 90.9*, T cruzi inh 9.1 and Calb FLC -2.9.
`O=C(Nc1cccc([N+](=O)[O-])c1)c1cc(S(=O)(=O)N2CCOCC2)cs1` gave NLRP3 yeast inh 0.3, NALP1 yeast inh 13.0, PolyA inhibitor -4.0, T cruzi inh -3.6 and Calb FLC 6.1.
Cc1ccc2nc(-c3ccncc3)c(Nc3ccccc3)n2c1 was read as NLRP3 yeast inh 21.4, NALP1 yeast inh -16.9, PolyA inhibitor 2.6, L major viab 96.5*, T cruzi inh 43.3 and Calb FLC inconclusive.
For O=C(NN1CCOCC1)c1cc(-c2ccc(Br)cc2)nc2ccccc12 the results were NLRP3 yeast inh 2.9, NALP1 yeast inh 22.9, PolyA inhibitor -3.1, L major viab 58.5*, T cruzi inh 2.5 and Calb FLC -2.5.
Screening Cc1ccc(C)c(SCC(=O)Nc2ccc(S(=O)(=O)Nc3ncccn3)cc2)c1 returned NLRP3 yeast inh 8.0, NALP1 yeast inh 3.3, PolyA inhibitor -5.5, T cruzi inh 2.8 and Calb FLC -6.9.
For Cc1ccc2nc(SCC(=O)Nc3cc(C(F)(F)F)ccc3N3CCOCC3)[nH]c2c1 the results were NLRP3 yeast inh -4.0, NALP1 yeast inh 0.3, PolyA inhibitor 5.3, L major viab 53.3*, T cruzi inh 32.7 and Calb FLC -0.6.

Bioassay records: PubChem BioAssay, several laboratories
